According to ChEMBL document CHEMBL1143106, “Synthesis, SAR, and antibacterial activity of novel oxazolidinone analogues possessing urea functionality” (2008):
In brackets after ≈: the same amount, converted by molar mass.

Legend:
Type in all cases: functional
Staphylococcus aureus [1] = test: Antimicrobial activity against Staphylococcus aureus
Enterococcus faecium [2] = test: Antimicrobial activity against vancomycin-resistant Enterococcus faecium ATCC 12202 infected in po dosed mouse
Procedure, shortened: (§1)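 Mice with systemic infection; dosing was oral (po line) or subcutaneous (sc line); ED50 reported in mg/kg.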

Enterococcus faecalis [3] = test: Antimicrobial activity against vancomycin-resistant Enterococcus faecalis NCTC-12201
Enterococcus faecium [4] = test: Antimicrobial activity against vancomycin-resistant Enterococcus faecium ATCC 12202
Staphylococcus aureus [5] = test: Antimicrobial activity against methicillin-resistant Staphylococcus aureus ATCC 33591
Enterococcus faecalis [6] = test: Antimicrobial activity against vancomycin-sensitive Enterococcus faecalis ATCC 29212
Staphylococcus aureus [7] = test: Antimicrobial activity against Staphylococcus aureus ATCC 29213
Enterococcus faecium [8] = test: Antimicrobial activity against vancomycin-resistant Enterococcus faecium ATCC 12202 infected in sc dosed mouse; procedure, shortened: as §1

SMILES | MIC (Staphylococcus aureus [1]) | ED50 (Enterococcus faecium [2]) | MIC (Enterococcus faecalis [3]) | MIC (Enterococcus faecium [4]) | MIC (Staphylococcus aureus [5]) | MIC (Enterococcus faecalis [6]) | MIC (Staphylococcus aureus [7]) | ED50 (Enterococcus faecium [8])
CC(=O)NC[C@H]1CN(c2ccc(N3CCN(C(N)=O)CC3)c(F)c2)C(=O)O1 | 2 µg/mL (≈ 5.27 µM) | 13.8 mg/kg | 2 µg/mL (≈ 5.27 µM) | 2 µg/mL (≈ 5.27 µM) | 2 µg/mL (≈ 5.27 µM) | 2 µg/mL (≈ 5.27 µM) | 4 µg/mL (≈ 10.5 µM) | –
CC(=O)NC[C@H]1CN(c2ccc(N3CCN(C(=O)Nc4ccccn4)CC3)c(F)c2)C(=O)O1 | 2 µg/mL (≈ 4.38 µM) | – | 1 µg/mL (≈ 2.19 µM) | 1 µg/mL (≈ 2.19 µM) | 2 µg/mL (≈ 4.38 µM) | 1 µg/mL (≈ 2.19 µM) | 2 µg/mL (≈ 4.38 µM) | –
CC(=O)NC[C@H]1CN(c2ccc(N3CCN(C(=O)Nc4ccon4)CC3)c(F)c2)C(=O)O1 | 4 µg/mL (≈ 8.96 µM) | – | 2 µg/mL (≈ 4.48 µM) | 4 µg/mL (≈ 8.96 µM) | 4 µg/mL (≈ 8.96 µM) | 2 µg/mL (≈ 4.48 µM) | 4 µg/mL (≈ 8.96 µM) | –
CC(=O)NC[C@H]1CN(c2ccc(N3CCN(C(=O)Nc4ccccc4)CC3)c(F)c2)C(=O)O1 | 2 µg/mL (≈ 4.39 µM) | > 10 mg/kg | 2 µg/mL (≈ 4.39 µM) | 2 µg/mL (≈ 4.39 µM) | 4 µg/mL (≈ 8.78 µM) | 2 µg/mL (≈ 4.39 µM) | 4 µg/mL (≈ 8.78 µM) | –
CNC(=O)N1CCN(c2ccc(N3C[C@H](CNC(C)=O)OC3=O)cc2F)CC1 | 4 µg/mL (≈ 10.2 µM) | – | 2 µg/mL (≈ 5.08 µM) | 4 µg/mL (≈ 10.2 µM) | 4 µg/mL (≈ 10.2 µM) | 4 µg/mL (≈ 10.2 µM) | 4 µg/mL (≈ 10.2 µM) | –
CC(=O)NC[C@H]1CN(c2ccc(N3CCN(C(=O)NO)CC3)c(F)c2)C(=O)O1 | 2 µg/mL (≈ 5.06 µM) | – | 2 µg/mL (≈ 5.06 µM) | 2 µg/mL (≈ 5.06 µM) | 4 µg/mL (≈ 10.1 µM) | 4 µg/mL (≈ 10.1 µM) | 4 µg/mL (≈ 10.1 µM) | –
CC(=O)NC[C@H]1CN(c2ccc(N3CCN(C(=O)Nc4ccc(Cl)cc4Cl)CC3)c(F)c2)C(=O)O1 | 2 µg/mL (≈ 3.81 µM) | > 10 mg/kg | 1 µg/mL (≈ 1.91 µM) | 2 µg/mL (≈ 3.81 µM) | 1 µg/mL (≈ 1.91 µM) | 2 µg/mL (≈ 3.81 µM) | 2 µg/mL (≈ 3.81 µM) | –
CC(=O)NC[C@H]1CN(c2ccc(N3CCN(C(=O)Nc4cccc(F)c4)CC3)c(F)c2)C(=O)O1 | 2 µg/mL (≈ 4.22 µM) | 18.4 mg/kg | 1 µg/mL (≈ 2.11 µM) | 2 µg/mL (≈ 4.22 µM) | 2 µg/mL (≈ 4.22 µM) | 2 µg/mL (≈ 4.22 µM) | 4 µg/mL (≈ 8.45 µM) | –
COc1ccccc1NC(=O)N1CCN(c2ccc(N3C[C@H](CNC(C)=O)OC3=O)cc2F)CC1 | 2 µg/mL (≈ 4.12 µM) | 9.1 mg/kg | 2 µg/mL (≈ 4.12 µM) | 2 µg/mL (≈ 4.12 µM) | 2 µg/mL (≈ 4.12 µM) | 2 µg/mL (≈ 4.12 µM) | 2 µg/mL (≈ 4.12 µM) | –
COc1ccc(NC(=O)N2CCN(c3ccc(N4C[C@H](CNC(C)=O)OC4=O)cc3F)CC2)c(OC)c1 | 4 µg/mL (≈ 7.76 µM) | – | 2 µg/mL (≈ 3.88 µM) | 4 µg/mL (≈ 7.76 µM) | 4 µg/mL (≈ 7.76 µM) | 2 µg/mL (≈ 3.88 µM) | 4 µg/mL (≈ 7.76 µM) | –
CC(=O)NC[C@H]1CN(c2ccc(N3CCN(C(=O)Nc4ccccc4Cl)CC3)c(F)c2)C(=O)O1 | 2 µg/mL (≈ 4.08 µM) | – | 2 µg/mL (≈ 4.08 µM) | 2 µg/mL (≈ 4.08 µM) | 2 µg/mL (≈ 4.08 µM) | 2 µg/mL (≈ 4.08 µM) | 4 µg/mL (≈ 8.16 µM) | –
COc1ccc(CNC(=O)N2CCN(c3ccc(N4C[C@H](CNC(C)=O)OC4=O)cc3F)CC2)cc1 | 2 µg/mL (≈ 4 µM) | – | 2 µg/mL (≈ 4 µM) | 2 µg/mL (≈ 4 µM) | 2 µg/mL (≈ 4 µM) | 2 µg/mL (≈ 4 µM) | 4 µg/mL (≈ 8.01 µM) | –
CC(=O)NC[C@H]1CN(c2ccc(N3CCN(C(=O)Nc4nccs4)CC3)c(F)c2)C(=O)O1 | 2 µg/mL (≈ 4.32 µM) | 18.4 mg/kg | 1 µg/mL (≈ 2.16 µM) | 1 µg/mL (≈ 2.16 µM) | 2 µg/mL (≈ 4.32 µM) | 1 µg/mL (≈ 2.16 µM) | 2 µg/mL (≈ 4.32 µM) | –
CC(=N)NC(=O)N1CCN(c2ccc(N3C[C@H](CNC(C)=O)OC3=O)cc2F)CC1 | 4 µg/mL (≈ 9.51 µM) | – | 2 µg/mL (≈ 4.76 µM) | 4 µg/mL (≈ 9.51 µM) | 4 µg/mL (≈ 9.51 µM) | 2 µg/mL (≈ 4.76 µM) | 4 µg/mL (≈ 9.51 µM) | –
CC(=O)NC[C@H]1CN(c2ccc(N3CCN(C(=O)NC4CC4)CC3)c(F)c2)C(=O)O1 | 8 µg/mL (≈ 19.1 µM) | – | 4 µg/mL (≈ 9.54 µM) | 4 µg/mL (≈ 9.54 µM) | 8 µg/mL (≈ 19.1 µM) | 8 µg/mL (≈ 19.1 µM) | 16 µg/mL (≈ 38.1 µM) | –
CC(=O)NC[C@H]1CN(c2ccc(N3CCN(C(=O)NC(C)=O)CC3)c(F)c2)C(=O)O1 | 8 µg/mL (≈ 19 µM) | – | 4 µg/mL (≈ 9.49 µM) | 4 µg/mL (≈ 9.49 µM) | 8 µg/mL (≈ 19 µM) | 8 µg/mL (≈ 19 µM) | 16 µg/mL (≈ 38 µM) | –
CC(=O)NC[C@H]1CN(c2ccc(N3CCN(C(=O)NC4CCCCCC4)CC3)c(F)c2)C(=O)O1 | 4 µg/mL (≈ 8.41 µM) | – | 2 µg/mL (≈ 4.21 µM) | 4 µg/mL (≈ 8.41 µM) | 4 µg/mL (≈ 8.41 µM) | 4 µg/mL (≈ 8.41 µM) | 4 µg/mL (≈ 8.41 µM) | –
CC(=O)NC[C@H]1CN(c2ccc(N3CCN(C(=O)NCc4ccc(Cl)cc4)CC3)c(F)c2)C(=O)O1 | 4 µg/mL (≈ 7.94 µM) | – | 2 µg/mL (≈ 3.97 µM) | 4 µg/mL (≈ 7.94 µM) | 4 µg/mL (≈ 7.94 µM) | 4 µg/mL (≈ 7.94 µM) | 4 µg/mL (≈ 7.94 µM) | –
CC(=O)NC[C@H]1CN(c2ccc(N3CCN(C(=O)NC4CCCC4)CC3)c(F)c2)C(=O)O1 | 8 µg/mL (≈ 17.9 µM) | – | 4 µg/mL (≈ 8.94 µM) | 4 µg/mL (≈ 8.94 µM) | 8 µg/mL (≈ 17.9 µM) | 4 µg/mL (≈ 8.94 µM) | 8 µg/mL (≈ 17.9 µM) | –
CC(=O)NC[C@H]1CN(c2ccc(N3CCOCC3)c(F)c2)C(=O)O1 [LINEZOLID] | – | 3.91 mg/kg | – | 2 µg/mL (≈ 5.93 µM) | – | – | – | –
CN[C@H](CC(C)C)C(=O)N[C@H]1C(=O)N[C@@H](CC(N)=O)C(=O)N[C@H]2C(=O)N[C@H]3C(=O)N[C@H](C(=O)N[C@H](C(=O)O)c4cc(O)cc(O)c4-c4cc3ccc4O)[C@H](O)c3ccc(c(Cl)c3)Oc3cc2cc(c3O[C@@H]2O[C@H](CO)[C@@H](O)[C@H](O)[C@H]2O[C@H]2C[C@](C)(N)[C@H](O)[C@H](C)O2)Oc2ccc(cc2Cl)[C@H]1O [VANCOMYCIN] | – | – | > 32 µg/mL | > 32 µg/mL | – | 2 µg/mL (≈ 1.38 µM) | – | 3.93 mg/kg
